pIC50: −log10 of the molar value. Active and inactive are the calls of the source. The calls are words filed in the database; no cut-off is given here.
What was measured:
LoVo [1] = assay: Resistance ratio of IC50 for human LoVo/DX cells to IC50 for human LoVo cells; assay type: functional
How it was run: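 Ratio of IC50 in resistant line to IC50 in parental line (CEMVbl-100/CEM; LoVoDoxo/LoVo), each IC50 from 72 h MTT dose–response curves, ≥3 independent experiments.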

PBMC [2] = assay: Cytotoxicity against human PHA-stimulated PBMC assessed as growth inhibition after 72 hrs by MTT assay; assay type: functional, cell-based
HeLa [3] = assay: Induction of apoptosis in human HeLa cells assessed as increase in Bid protein expression at 1 uM after 24 hrs by Western blotting analysis; assay type: functional, cell-based
Tubulin (Bos taurus) = Tubulin (Bos taurus) (UniProt Q6B856+Q862L2+Q862F3); assay: Inhibition of bovine brain tubulin polymerization at 20 uM by turbidimetry
How it was run: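 Purified bovine brain tubulin (10 μM) preincubated with compound in glutamate buffer at 30 °C, cooled to 0 °C, GTP added, then warmed to 30 °C in cuvettes; assembly followed turbidimetrically; concentrations up to 20 μM.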

HeLa [4] = assay: Induction of apoptosis in human HeLa cells assessed as caspase activation at 2.5 uM after 48 hrs in presence of pan-caspase inhibitor z-VAD.fmk; assay type: functional, cell-based
How it was run: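 HeLa cells given 2.5 μM compound for 48 h with or without 100 μM z-VAD.fmk pan-caspase inhibitor; viability measured; means ± SEM of three independent experiments, Student's t-test.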

HeLa [5] = assay: Cell cycle arrest in human HeLa cells assessed as reduction in S phase after 24 hrs by propidium iodide staining-based flow cytometry; assay type: functional
How it was run: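 HeLa cells in exponential growth (2.5 × 10^5) treated 24 h at various concentrations; ethanol-fixed (70%, ice-cold), lysed with RNase A/0.1% Triton X-100, PI-stained; DNA content by flow cytometry, phase percentages from DNA histograms.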

HeLa [6] = assay: Induction of apoptosis in human HeLa cells assessed as caspase-3 activation after 24 to 48 hrs by Western blotting analysis; assay type: functional, cell-based
How it was run: (§1)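 HeLa cells treated at indicated concentrations and times; washed in cold PBS, lysed 30 min at 0 °C, cleared at 15 000 × g; 20 μg protein resolved on 7.5–15% gradient SDS-PAGE, blotted to PVDF, primary antibodies 2 h room temperature, peroxidase secondary 60 min, ECL detection; β-actin reprobe for loading.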

HeLa [7] = assay: Induction of apoptosis in human HeLa cells assessed as reduction in Mcl-1 protein expression at 2.5 uM after 48 hrs by Western blotting analysis; assay type: functional, cell-based; how it was run: as §1
[8] = Selectivity ratio of IC50 for human resting PBMC to IC50 for human CEM cells; assay type: ADME, cell-based, CCRF-CEM; conditions: resting PBMC versus CEM cells, read-out: Ratio IC50
HeLa [9] = assay: Induction of apoptosis in human HeLa cells assessed as GSH depletion after 24 hrs by CMFDA staining-based flow cytometry; assay type: functional, cell-based
How it was run: (§2)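 HeLa cells treated 24 h with compound, alone or with 100 μM NAC; harvested and loaded with 5 μM CMFDA, 30 min at 37 °C; intracellular GSH read as CMFDA fluorescence by flow cytometry; means ± SEM.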

CCRF-CEM = assay: Cytotoxicity against human CEM cells assessed as growth inhibition after 72 hrs by MTT assay; assay type: functional, cell-based
HeLa [10] = assay: Induction of apoptosis in human HeLa cells assessed as caspase-9 activation at 1 to 2.5 uM after 24 to 48 hrs by Western blotting analysis; assay type: functional, cell-based; how it was run: as §1
HeLa [11] = assay: Induction of apoptosis in human HeLa cells at 0.62 to 5 uM after 24 to 48 hrs by Annexin V/FITC staining-based flow cytometry; assay type: functional, cell-based
How it was run: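 HeLa cells treated 24 or 48 h at indicated concentrations, then stained with annexin-V-FITC plus PI; flow cytometry with 488 nm excitation, 525 and 585 nm emission; live, early/late apoptotic and necrotic populations distinguished; means of three independent experiments.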

HeLa [12] = assay: Induction of apoptosis in human HeLa cells assessed as caspase-3 activation at 1 to 2.5 uM by Western blotting analysis; assay type: functional, cell-based; conditions: TDE = time-dependent effect; how it was run: as §1
HeLa [13] = assay: Induction of apoptosis in human HeLa cells assessed as increase in Bax protein expression at 1 to 2.5 uM after 24 to 48 hrs by Western blotting analysis; assay type: functional, cell-based
HeLa [14] = assay: Induction of apoptosis in human HeLa cells assessed as GSH depletion at 1 to 2.5 uM after 24 hrs by CMFDA staining-based flow cytometry in presence of N-acetylcysteine; assay type: functional, cell-based; how it was run: as §2
HeLa [15] = assay: Induction of apoptosis in human HeLa cells assessed as cell viability at 2.5 uM after 48 hrs by MTT assay in presence of reduced glutathione; assay type: functional, cell-based
How it was run: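 HeLa cells exposed to 2.5 μM compound for 48 h with scavengers (NAC 100 μM, GSH 1 mM or DTT 1 mM, among others); viability by MTT; means ± SEM of four independent experiments, Student's t-test.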

Tubulin (Homo sapiens) = Tubulin (Homo sapiens) (UniProt P68371+Q9H4B7+P0DPH7+P68366+Q13509+Q71U36+P04350+Q3ZCM7+P07437+P68363+Q9BQE3+Q6PEY2+Q13885+Q9BVA1+Q9BUF5); assay: Inhibition of tubulin polymerization in human HeLa cells assessed as microtubule disruption at 2.5 to 5 uM after 24 hrs by immunofluorescence microscopy relative to untreated control; assay type: cell-based
How it was run: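 HeLa cells exposed 24 h to 2.5 or 5.0 μM versus untreated; fixed in cold 4% formaldehyde 15 min, stained with anti-β-tubulin monoclonal (1:1000) and Alexa secondary (1:2000), DAPI counterstain; imaged by confocal microscopy at 20×.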

HeLa [16] = assay: Induction of apoptosis in human HeLa cells assessed as PARP cleavage at 1 to 2.5 uM by Western blotting analysis; assay type: functional, cell-based; conditions: TDE = time-dependent effect; how it was run: as §1
HeLa [17] = assay: Induction of apoptosis in human HeLa cells assessed as reduction in Bcl-2 protein expression at 1 to 2.5 uM by Western blotting analysis; assay type: functional, cell-based; conditions: TDE = time-dependent effect; how it was run: as §1
HeLa [18] = assay: Induction of apoptosis in human HeLa cells assessed as mitochondrial depolarization at 1 to 5 uM after 12 hrs by JC-1 staining-based flow cytometry; assay type: functional, cell-based
Jurkat = assay: Cytotoxicity against human Jurkat cells assessed as growth inhibition after 72 hrs by MTT assay; assay type: functional, cell-based
LoVo [19] = assay: Cytotoxicity against human LoVo cells assessed as growth inhibition after 72 hrs by MTT assay; assay type: functional, cell-based
HeLa [20] = assay: Induction of apoptosis in human HeLa cells assessed as reduction in Bcl-2 protein expression at 1 to 2.5 uM after 48 hrs by Western blotting analysis; assay type: functional, cell-based; how it was run: as §1
[21] = Selectivity ratio of IC50 for human resting PBMC to IC50 for human Jurkat cells; assay type: ADME, cell-based; conditions: resting PBMC versus Jurkat cells, read-out: Ratio IC50
HeLa [22] = assay: Induction of apoptosis in human HeLa cells assessed as increase in Bak protein expression at 1 to 2.5 uM after 24 to 48 hrs by Western blotting analysis; assay type: functional, cell-based
PBMC [23] = assay: Cytotoxicity against human resting PBMC assessed as growth inhibition after 72 hrs by MTT assay; assay type: cell-based
How it was run: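 Healthy-donor PBMC from Lymphoprep gradient, rested overnight in RPMI-1640/10% FBS; non-adherent cells at 5 × 10^5 cells/mL without PHA, treated 72 h with varying concentrations; viability by MTT; IC50 mean ± SEM, three separate experiments.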

With `C=C(Br)C(=O)Nc1ccc(/C=C/C(=O)Nc2cc(OC)c(OC)c(OC)c2)cc1` the “Ratio IC50” value (LoVo [1]) was 0.6, the pIC50 (PBMC [2]) was 6.62 and the Activity (HeLa [3]) was “inactive”. The inhibition (Tubulin (Bos taurus)) was “inactive”, the Activity (HeLa [4]) was “inactive” and the Activity (HeLa [5]) was “Active”. For the same compound, the Activity (HeLa [6]) was “Dose-dependent effect”, the Activity (HeLa [7]) was “Active” and the selectivity ratio [8] was 10. The Activity (HeLa [9]) was “Dose-dependent effect”, the pIC50 (CCRF-CEM) was 7.60 and the Activity (HeLa [10]) was “inactive”. For the same compound, the Activity (HeLa [11]) was “Active”, the Activity (HeLa [12]) was “tde” and the Activity (HeLa [13]) was “inactive”. For the same compound, the Activity (HeLa [14]) was “inactive”, the Activity (HeLa [15]) was “inactive” and the inhibition (Tubulin (Homo sapiens)) was “inactive”. The Activity (HeLa [16]) was “tde”, the Activity (HeLa [17]) was “tde” and the Activity (HeLa [18]) was “Active”. The pIC50 (Jurkat) was 6.39, the pIC50 (LoVo [19]) was 5.68 and the Activity (HeLa [20]) was “Active”. For the same compound, the selectivity ratio [21] was 10, the Activity (HeLa [22]) was “inactive” and the pIC50 (PBMC [23]) was 5.46.
